Laboratory results reported in ChEMBL document CHEMBL1142593, “Physaloside A, an acylated sucrose ester from Physalis viscosa” (J Nat Prod, 2005).

Legend:
Klebsiella pneumoniae = assay: Antibacterial activity against Klebsiella pneumoniae after 18 hrs; type: functional, organism-based
Procedure, shortened: (§1)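 Strains first grown on Mueller-Hinton agar, then in Mueller-Hinton broth with CaCl2/MgCl2 for 18 h at 37 °C. Serial dilutions were made (K. pneumoniae and P. aeruginosa […]) and equilibrated 30 min at 37 °C. Cultures were added to the samples, shaken 18 h at 37 °C and 60% humidity, and read at OD650. Controls were no inhibitor and 50 µg/mL streptomycin.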

Pseudomonas aeruginosa = assay: Antibacterial activity against Pseudomonas aeruginosa after 18 hrs; type: functional, organism-based; procedure, shortened: as §1
Staphylococcus aureus = assay: Antibacterial activity against Staphylococcus aureus after 18 hrs; type: functional, organism-based; procedure, shortened: as §1
Streptococcus pneumoniae = assay: Antibacterial activity against Streptococcus pneumoniae after 18 hrs; type: functional, organism-based; procedure, shortened: as §1
THP-1 = assay: Cytotoxicity against human THP1 cells after 72 hrs by WST1 assay; type: cell-based; details: THP-1, 72 h
Procedure, shortened: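 Cells were kept in RPMI 1640 with 10% FBS, 2 mM L-glutamine, penicillin/streptomycin and 10 µM 2-mercaptoethanol at 37 °C, 5% CO2, and seeded at 2.5 × 10^4 cells/well. Samples were tested at 250 µg/mL final for 72 h. WST-1 was added for a further 1–2 h, then A450 was read. Controls were 10 µM camptothecin and 0.1% DMSO.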

[1] = Selectivity ratio of IC50 for human THP1 cells to IC50 for Staphylococcus aureus; type: ADME, cell-based, THP-1
[2] = Selectivity ratio of IC50 for human THP1 cells to IC50 for Streptococcus pneumoniae; type: ADME, cell-based, THP-1
[3] = Selectivity ratio of IC50 for Klebsiella pneumoniae to IC50 for Staphylococcus aureus; type: functional
[4] = Selectivity ratio of IC50 for Pseudomonas aeruginosa to IC50 for Staphylococcus aureus; type: functional

CCCCCCCCCCCC(=O)O[C@H]1[C@@H](O[C@@]2(CO)O[C@@H](CO)[C@H](O)[C@H]2O)O[C@H](CO)[C@@H](O)[C@@H]1OC(=O)C=C(C)C [PHYSALOSIDE A]
IC50 (Klebsiella pneumoniae): > 413 µM
IC50 (Pseudomonas aeruginosa): > 413 µM
IC50 (Staphylococcus aureus): 52 µM
IC50 (Streptococcus pneumoniae): 57 µM
IC50 (THP-1): > 800 µM
selectivity ratio [1]: > 10
selectivity ratio [2]: > 10
Ratio IC50 [3]: > 8
Ratio IC50 [4]: > 8
